One data set concerns Staphylococcus aureus. Nature of the data set: Antibacterial activity against Staphylococcus aureus ATCC 29213 incubated for 24 hrs by broth microdilution method. It counts as functional. Particulars: ATCC 29213, 24 h. A general note: Broth dilution looks for growth in wells or tubes with falling amounts of substance.
Another data set concerns Enterococcus faecalis. The data set is described as follows: Antibacterial activity against Enterococcus faecalis ATCC 29212 incubated for 24 hrs by broth microdilution method. Particulars: ATCC 29212, 24 h. The data set is classed as functional.
In the next data set the test system is Streptococcus pyogenes. The data set is described as follows: Antibacterial activity against Streptococcus pyogenes ATCC 51339 incubated for 24 hrs by broth microdilution method. The conditions noted are these: ATCC 51339, 24 h. It counts as functional.
Data set [1] in a line: Retention time of the compound by HPLC method. It counts as physicochemical.
A further data set concerns Haemophilus influenzae. Nature of the data set: Antibacterial activity against Haemophilus influenzae ATCC 49247 incubated for 24 hrs by broth microdilution method. Particulars: ATCC 49247, 24 h. It counts as functional.
The target of the next data set is DNA gyrase (Escherichia coli, UniProt P0AES4+P0AES6). The data set is described as follows: Inhibition of Escherichia coli GyrB A2B2 subunits assessed reduction in DNA supercoiling activity by malachite green dye based by spectrophotometry. The data set is classed as protein-complex assay. The method, boiled down:
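Inhibition was measured as loss of ATPase activity of the E. coli GyrB enzyme and reported as IC50.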

In general, pIC50 refers to the IC50 on a negative log10 scale, so that one unit is a factor of ten.

Each structure is given as a SMILES string. pIC50: −log10 of the molar value. Values after ≈ are worked out from the molar mass of the structure shown.

In the case of `CCNC(=O)Nc1ccc(C(=O)Nc2cccc(C(N)=O)c2)cn1`, the MIC in the data set with Staphylococcus aureus, with Enterococcus faecalis, against Streptococcus pyogenes and against Haemophilus influenzae was above 256 µg/mL each time. Besides, the Retention_time in data set [1] was determined as 1.44 min. The molecule also gave a pIC50 on DNA gyrase of 4.61.

`CCNC(=O)Nc1nc2cc(-c3cccnc3)cc(-c3ccccn3)c2s1` gave an MIC with Enterococcus faecalis below 0.25 µg/mL. On DNA gyrase, this molecule gave a negative-log IC50 (pIC50) above 6.12.

`CCNC(=O)Nc1cc(Nc2ccccc2)c(C(=O)NCc2cccnc2)cn1`: the MIC is above 16 µg/mL against Staphylococcus aureus, 0.5 µg/mL (≈ 1.28 µM) in the data set on Enterococcus faecalis, 1 µg/mL (≈ 2.56 µM) in the data set with Streptococcus pyogenes and above 64 µg/mL against Haemophilus influenzae. Also, the Retention_time in data set [1] amounted to 1.24 min. The molecule also showed a negative-log IC50 (pIC50) on DNA gyrase of 5.70.

`CCNC(=O)Nc1ccc(C(=O)Nc2ncc(C(=O)O)s2)cn1`: the MIC in the data set on Staphylococcus aureus, in the data set with Enterococcus faecalis, in the data set on Streptococcus pyogenes and in the data set on Haemophilus influenzae was above 64 µg/mL throughout. For the same molecule, in data set [1], the Retention_time is on record as 1.43 min. The pIC50 at DNA gyrase is 6.02.

As for `CCNC(=O)Nc1cc(-c2ccccc2)c(C(=O)Nc2cccc(Cl)c2)cn1`, the MIC was above 64 µg/mL in the data set with Staphylococcus aureus, 4 µg/mL (≈ 10.1 µM) in the data set on Enterococcus faecalis, above 64 µg/mL with Streptococcus pyogenes and above 64 µg/mL against Haemophilus influenzae. This molecule came in with a Retention_time in data set [1] of 1.88 min. On DNA gyrase, this molecule had a negative-log IC50 (pIC50) of 6.09.

As to `CCNC(=O)Nc1cc(-c2cccnc2)c(C(=O)Nc2cccc(C)c2)cn1`, the MIC in the data set on Staphylococcus aureus was above 64 µg/mL; against Enterococcus faecalis, 64 µg/mL (≈ 170 µM); against Streptococcus pyogenes, above 64 µg/mL; in the data set on Haemophilus influenzae, above 64 µg/mL. Also, in data set [1], the Retention_time stood at 1.51 min. Further, the negative logarithm of the IC50 (pIC50) against DNA gyrase was 5.14.

`CCNC(=O)Nc1cc(-c2cccnc2)c(C(=O)Nc2cccc(Cl)c2)cn1`: the MIC against Staphylococcus aureus was above 64 µg/mL; in the data set with Enterococcus faecalis, 64 µg/mL (≈ 162 µM); against Streptococcus pyogenes, 64 µg/mL (≈ 162 µM); in the data set on Haemophilus influenzae, above 64 µg/mL. In addition, the Retention_time in data set [1] worked out at 1.6 min. This molecule had a negative-log IC50 (pIC50) against DNA gyrase of 5.52.

Consider `CCNC(=O)Nc1ccc(C(=O)NC2CCCCC2)cn1`, for which the MIC against Staphylococcus aureus, with Enterococcus faecalis, against Streptococcus pyogenes and against Haemophilus influenzae was above 64 µg/mL each time. The molecule also gave a Retention_time in data set [1] of 1.67 min. Further, the negative logarithm of the IC50 (pIC50) on DNA gyrase is 4.64.

With `CCNC(=O)Nc1cc(N2CCN(C)CC2)c(C(=O)Nc2cccc(C)c2)cn1`, the MIC in the data set on Staphylococcus aureus, with Enterococcus faecalis, in the data set with Streptococcus pyogenes and against Haemophilus influenzae was above 64 µg/mL in each case. Besides, in data set [1], the Retention_time is on record as 1.26 min. The molecule further gave a pIC50 against DNA gyrase of 4.74.

As for `CCNC(=O)Nc1cc(NC2CCCCC2)c(C(=O)Nc2cccc(C)c2)cn1`, the MIC in the data set on Staphylococcus aureus, with Enterococcus faecalis, in the data set on Streptococcus pyogenes and against Haemophilus influenzae was above 64 µg/mL each time. Moreover, the Retention_time in data set [1] turned out to be 1.7 min. The molecule further gave a negative logarithm of the IC50 (pIC50) at DNA gyrase of 5.67.

In the case of `CCNC(=O)Nc1cc(N2CCN(C)CC2)c(C(=O)Nc2nccs2)cn1`, the MIC in the data set with Staphylococcus aureus, in the data set on Enterococcus faecalis, in the data set with Streptococcus pyogenes and in the data set with Haemophilus influenzae was above 64 µg/mL each time. The molecule also returned a Retention_time in data set [1] of 1.18 min. Besides, the negative-log IC50 (pIC50) against DNA gyrase is 4.48.

On to `CCNC(=O)Nc1ccc(C(=O)Nc2cc(C(=O)OC)ccn2)cn1`, for which the MIC against Staphylococcus aureus, with Enterococcus faecalis, against Streptococcus pyogenes and in the data set on Haemophilus influenzae was above 64 µg/mL each time. Besides, in data set [1], the Retention_time worked out at 1.66 min. Besides, on DNA gyrase, the negative logarithm of the IC50 (pIC50) was 4.85.

Take `CCNC(=O)Nc1cc(N2CCN(C)CC2)c(C(=O)Nc2cccnc2)cn1`: the MIC against Staphylococcus aureus, in the data set on Enterococcus faecalis, in the data set with Streptococcus pyogenes and in the data set on Haemophilus influenzae was above 64 µg/mL throughout. Moreover, the Retention_time in data set [1] turned out to be 0.27 min. Also, the pIC50 on DNA gyrase was 5.25.

With `CCNC(=O)Nc1cc(Nc2cccc(C)c2)c(C(=O)Nc2nccs2)cn1`, the MIC with Staphylococcus aureus, with Enterococcus faecalis, in the data set with Streptococcus pyogenes and in the data set with Haemophilus influenzae was above 64 µg/mL each time. The molecule further registered a Retention_time in data set [1] of 1.51 min. At DNA gyrase, this molecule had a negative logarithm of the IC50 (pIC50) of 7.01.
